According to ChEMBL document CHEMBL1687719, “Absence of CD4+ T lymphocytes, CD8+ T lymphocytes, or B lymphocytes has different effects on the efficacy of posaconazole and benznidazole in treatment of experimental acute Trypanosoma cruzi infection” (2009):
The source made the active and inactive calls. No cut-off for these calls is given here.

Key:
[1] = tested on: Trypanosoma cruzi; assay: Antitrypanosomal activity against Trypanosoma cruzi Y infected in CD8+ T-lymphocyte knockout C57BL/6 mouse assessed as occurrence of subpatent level of parasitemia at 20 mg/kg/day, po administered twice daily for 20 consecutive days measured 60 days post infection; format: functional, organism-based
Outline: (§1)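 Ip infection was 5,000 Y-strain blood trypomastigotes. From 4 dpi mice got 20 mg/kg/day orally in two daily doses (2% methylcellulose/0.5% Tween 80) for 20 days. Fresh tail blood was examined microscopically, daily from 4–16 dpi and every other day to 60 dpi. Reactivation was scored as return of patent parasitemia after treatment. Parasitemia curves were compared by Mann-Whitney.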

[2] = tested on: Trypanosoma cruzi; assay: Antitrypanosomal activity against Trypanosoma cruzi Y infected in CD8+ T-lymphocyte knockout C57BL/6 mouse assessed as occurrence of low level of circulating parasites at 20 mg/kg/day, po administered twice daily for 20 consecutive days measured 25 days post infection; format: functional, organism-based; outline: as §1
[3] = tested on: Trypanosoma cruzi; assay: Antitrypanosomal activity against Trypanosoma cruzi Y infected in CD8+ T-lymphocyte knockout C57BL/6 mouse assessed as number of mouse with reactivated parasite at 20 mg/kg/day, po administered twice daily for 20 consecutive days measured 60 days post infection; format: functional; outline: as §1
[4] = tested on: Trypanosoma cruzi; assay: Antitrypanosomal activity against Trypanosoma cruzi Y infected in B-lymphocyte knockout C57BL/6 mouse assessed as number of mouse with reactivation of infection at 20 mg/kg/day, […] for 20 consecutive days measured 22 days post infection; format: functional, organism-based
[5] = tested on: Trypanosoma cruzi; assay: Antitrypanosomal activity against Trypanosoma cruzi Y infected in CD4+ T-lymphocyte knockout C57BL/6 mouse assessed as reactivation of parasite in mouse at 20 mg/kg/day, po administered twice daily for 20 consecutive days measured 60 days post infection; format: functional, organism-based; outline: as §1
[6] = tested on: Trypanosoma cruzi; assay: Antitrypanosomal activity against Trypanosoma cruzi Y infected in CD4+ T-lymphocyte knockout C57BL/6 mouse assessed as reactivation of parasite in mouse at 100 mg/kg/day, po administered once daily for 20 consecutive days measured 60 days post infection; format: functional, organism-based
Outline: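 Ip infection was 5,000 Y-strain blood trypomastigotes. Oral dosing at 100 mg/kg/day, once daily in gum arabic water, ran from 4 dpi for 20 days. Parasitemia was read by microscopy of fresh tail blood, daily from 4–16 dpi, then every other day to 60 dpi. Reactivation was scored as patent parasitemia returning after treatment ended.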

[7] = tested on: Trypanosoma cruzi; assay: Antitrypanosomal activity against Trypanosoma cruzi Y infected in C57BL/6 mouse assessed as increase in survival of mouse at 20 mg/kg/day, po administered twice daily for 20 consecutive days measured 60 days post infection; format: functional; conditions: 1440 h
Outline: (§2)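 Mice were infected ip with 5,000 Y-strain blood trypomastigotes. Oral treatment began at 4 dpi at 20 mg/kg/day, split into two daily doses, suspended in 2% methylcellulose with 0.5% Tween 80, for 20 days. Survival was recorded to 60 dpi, giving rate and mean survival time. Untreated and vehicle-treated infected controls were included. Chi-square/Bonferroni comparison.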

[8] = tested on: Trypanosoma cruzi; assay: Antitrypanosomal activity against Trypanosoma cruzi Y infected in C57BL/6 mouse assessed as mean survival time at 20 mg/kg/day, po administered twice daily for 20 consecutive days measured 60 days post infection; format: functional; outline: as §2
[9] = tested on: Trypanosoma cruzi; assay: Antitrypanosomal activity against Trypanosoma cruzi Y infected in C57BL/6 mouse assessed as cure rate in mouse at 20 mg/kg/day, po administered twice daily for 20 consecutive days measured 60 days post infection; format: functional
Outline: (§3)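 Wild-type or knockout mice got 5,000 Y-strain blood trypomastigotes ip. Oral dosing ran from 4 dpi for 20 days: 20 mg/kg/day in two doses, in 2% methylcellulose plus 0.5% Tween 80. Cure meant no parasitemia on fresh tail blood up to 60 dpi and a negative hemoculture: 0.5 ml orbital blood in LIT medium, 28°C, 30–60 days, checked by microscopy. Rates compared by chi-square/Bonferroni.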

[10] = tested on: Trypanosoma cruzi; assay: Antitrypanosomal activity against Trypanosoma cruzi Y infected in CD4+ T-lymphocyte knockout C57BL/6 mouse assessed as increase in survival of mouse at 20 mg/kg/day, po administered twice daily for 20 consecutive days measured 60 days post infection; format: functional; conditions: 1440 h; outline: as §2
[11] = tested on: Trypanosoma cruzi; assay: Antitrypanosomal activity against Trypanosoma cruzi Y infected in CD4+ T-lymphocyte knockout C57BL/6 mouse assessed as mean survival time at 20 mg/kg/day, po administered twice daily for 20 consecutive days measured 60 days post infection; format: functional; outline: as §2
[12] = tested on: Trypanosoma cruzi; assay: Antitrypanosomal activity against Trypanosoma cruzi Y infected in CD4+ T-lymphocyte knockout C57BL/6 mouse assessed as cure rate in mouse at 20 mg/kg/day, po administered twice daily for 20 consecutive days measured 60 days post infection; format: functional; outline: as §3
[13] = tested on: Trypanosoma cruzi; assay: Antitrypanosomal activity against Trypanosoma cruzi Y infected in CD8+ T-lymphocyte knockout C57BL/6 mouse assessed as increase in survival of mouse at 20 mg/kg/day, po administered twice daily for 20 consecutive days measured 60 days post infection; format: functional; conditions: 1440 h; outline: as §2
[14] = tested on: Trypanosoma cruzi; assay: Antitrypanosomal activity against Trypanosoma cruzi Y infected in CD8+ T-lymphocyte knockout C57BL/6 mouse assessed as mean survival time at 20 mg/kg/day, po administered twice daily for 20 consecutive days measured 60 days post infection; format: functional; outline: as §2
[15] = tested on: Trypanosoma cruzi; assay: Antitrypanosomal activity against Trypanosoma cruzi Y infected in CD8+ T-lymphocyte knockout C57BL/6 mouse assessed as cure rate in mouse at 20 mg/kg/day, po administered twice daily for 20 consecutive days measured 60 days post infection; format: functional; outline: as §3
[16] = tested on: Trypanosoma cruzi; assay: Antitrypanosomal activity against Trypanosoma cruzi Y infected in B-lymphocyte knockout C57BL/6 mouse assessed as increase in survival of mouse at 20 mg/kg/day, po administered twice daily for 20 consecutive days measured 60 days post infection; format: functional; conditions: 1440 h; outline: as §2
[17] = tested on: Trypanosoma cruzi; assay: Antitrypanosomal activity against Trypanosoma cruzi Y infected in B-lymphocyte knockout C57BL/6 mouse assessed as mean survival time at 20 mg/kg/day, po administered twice daily for 20 consecutive days measured 60 days post infection; format: functional; outline: as §2
[18] = tested on: Trypanosoma cruzi; assay: Antitrypanosomal activity against Trypanosoma cruzi Y infected in B-lymphocyte knockout C57BL/6 mouse assessed as cure rate in mouse at 20 mg/kg/day, po administered twice daily for 20 consecutive days measured 60 days post infection; format: functional; outline: as §3
[19] = tested on: Trypanosoma cruzi; assay: Antitrypanosomal activity against Trypanosoma cruzi Y infected in CD4+ T-lymphocyte knockout C57BL/6 mouse assessed as reactivation of parasite in mouse at 20 mg/kg/day, po administered twice daily for 20 consecutive days measured 7 days post infection; format: functional, organism-based; outline: as §1

Q: Which Activity [1] does the source give for `CC[C@@H]([C@H](C)O)n1ncn(-c2ccc(N3CCN(c4ccc(OC[C@@H]5CO[C@@](Cn6cncn6)(c6ccc(F)cc6F)C5)cc4)CC3)cc2)c1=O` [POSACONAZOLE] here?
A: Its Activity is “Active”.

Q: And the Activity [2]?
A: Its Activity is “Active”.

Q: What about the Activity [3] of the same compound?
A: The Activity was 13%.

Q: What about the Activity [4] of the same compound?
A: The Activity was “Active”.

Q: What about the Activity [5] of the same compound?
A: The Activity was “inactive”.

Q: And the Activity [6]?
A: The Activity was “inactive”.

Q: What about the survival at 20 mg/kg/day [7] of the same compound?
A: Its survival at 20 mg/kg/day is 100%.

Q: And the MST [8]?
A: The MST was greater than 60 days.

Q: What about the Activity [9] of the same compound?
A: The Activity was 89%.

Q: And the survival at 20 mg/kg/day [10]?
A: Its survival at 20 mg/kg/day is 6%.

Q: What about the MST [11] of the same compound?
A: The MST was 50.5 days.

Q: What about the Activity [12] of the same compound?
A: Its Activity is 0%.

Q: And the survival at 20 mg/kg/day [13]?
A: Its survival at 20 mg/kg/day is 81%.

Q: What about the MST [14] of the same compound?
A: Its MST is 59.6 days.

Q: What about the Activity [15] of the same compound?
A: The Activity was 31%.

Q: What about the survival at 20 mg/kg/day [16] of the same compound?
A: The survival at 20 mg/kg/day was 100%.

Q: What about the MST [17] of the same compound?
A: Its MST is greater than 60 days.

Q: And the Activity [18]?
A: The Activity was 71%.

Q: And the Activity [19]?
A: Its Activity is “inactive”.
